Source: ChEMBL document CHEMBL1143393, “Indene-based scaffolds. 2. An indole-indene switch: discovery of novel indenylsulfonamides as 5-HT6 serotonin receptor agonists” (J Med Chem, 2009)

Legend:
[1] = target: T1, 5-hydroxytryptamine receptor 6 (Homo sapiens, UniProt P50406); assay: Displacement of [3H]LSD from human 5HT6 receptor expressed in HEK293 cells by liquid scintillation counting; assay type: cell-based
In short: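 Bound ligand was collected on polyethylenimine-pretreated glass fiber filters, washed with 50 mM Tris-Cl pH 7.4, and counted by liquid scintillation. Nonspecific binding was defined with 100 µM serotonin. Triplicate points. IC50 came from linear regression, and Ki was derived by Cheng-Prusoff.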

[2] = target: T2, Alpha-2A adrenergic receptor (Homo sapiens, UniProt P08913); assay: Inhibition of human adrenergic alpha2A receptor
T2 sequence (P08913 whole entry): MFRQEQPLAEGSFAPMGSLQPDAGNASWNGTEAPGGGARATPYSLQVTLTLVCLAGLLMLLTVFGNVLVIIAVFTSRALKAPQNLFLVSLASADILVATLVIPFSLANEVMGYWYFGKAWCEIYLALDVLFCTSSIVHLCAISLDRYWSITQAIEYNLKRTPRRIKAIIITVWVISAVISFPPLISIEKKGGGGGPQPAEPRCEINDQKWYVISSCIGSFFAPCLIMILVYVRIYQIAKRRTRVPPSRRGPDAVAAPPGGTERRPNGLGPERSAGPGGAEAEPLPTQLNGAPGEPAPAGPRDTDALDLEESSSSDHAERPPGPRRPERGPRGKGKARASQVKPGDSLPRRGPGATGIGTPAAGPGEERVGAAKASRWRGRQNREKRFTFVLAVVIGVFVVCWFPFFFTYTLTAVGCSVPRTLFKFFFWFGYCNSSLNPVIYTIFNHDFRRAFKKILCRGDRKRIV

[3] = target: T3, 5-hydroxytryptamine receptor 1A (Homo sapiens, UniProt P08908); assay: Inhibition of human 5HT1A receptor
T3 sequence (P08908 whole entry): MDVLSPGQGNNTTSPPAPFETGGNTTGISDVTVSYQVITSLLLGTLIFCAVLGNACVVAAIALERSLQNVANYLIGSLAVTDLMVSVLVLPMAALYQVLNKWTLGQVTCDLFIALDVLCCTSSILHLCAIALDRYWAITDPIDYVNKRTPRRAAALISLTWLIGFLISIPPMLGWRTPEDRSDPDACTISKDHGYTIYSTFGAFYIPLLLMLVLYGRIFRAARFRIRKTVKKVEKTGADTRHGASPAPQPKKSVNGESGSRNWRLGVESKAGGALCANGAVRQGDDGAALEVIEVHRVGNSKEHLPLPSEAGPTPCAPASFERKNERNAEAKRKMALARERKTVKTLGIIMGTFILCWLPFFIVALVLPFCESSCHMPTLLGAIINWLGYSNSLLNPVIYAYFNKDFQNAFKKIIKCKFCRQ

[4] = target: T1, 5-hydroxytryptamine receptor 6; assay: Displacement of [3H]LSD from human 5HT6 receptor expressed in HEK293 cells at 100 uM by liquid scintillation counting; assay type: cell-based
[5] = target: T1, 5-hydroxytryptamine receptor 6; assay: Agonist activity at human 5HT6 receptor expressed in HEK293F cells assessed as stimulation of cAMP level after 30 mins by HTRF assay […]; assay type: functional, cell-based
In short: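 HEK293F cells stably expressing human 5-HT6 were held overnight in serum-free medium, then 20000 cells/well were placed in Ham's F12 with 1 mM IBMX and 20 µM pargyline. Compound or vehicle was added for 30 min at 37 °C. Results were given as Emax and EC50.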

[6] = target: T4, 5-hydroxytryptamine receptor 2C (Homo sapiens, UniProt P28335); assay: Inhibition of human 5HT2C receptor
T4 sequence (P28335 whole entry): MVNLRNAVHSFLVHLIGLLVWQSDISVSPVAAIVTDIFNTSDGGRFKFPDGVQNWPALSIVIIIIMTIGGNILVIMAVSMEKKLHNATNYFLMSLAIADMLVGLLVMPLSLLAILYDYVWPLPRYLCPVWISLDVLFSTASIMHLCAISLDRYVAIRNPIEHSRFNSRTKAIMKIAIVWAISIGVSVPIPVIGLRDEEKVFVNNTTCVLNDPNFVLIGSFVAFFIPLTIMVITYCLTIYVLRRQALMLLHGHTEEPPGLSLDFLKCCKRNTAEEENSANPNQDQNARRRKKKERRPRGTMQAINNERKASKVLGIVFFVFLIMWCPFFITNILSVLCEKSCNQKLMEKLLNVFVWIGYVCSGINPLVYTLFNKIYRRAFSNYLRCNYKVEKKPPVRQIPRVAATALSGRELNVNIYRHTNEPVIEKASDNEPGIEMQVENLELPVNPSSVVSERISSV

[7] = target: Sodium-dependent serotonin transporter (Homo sapiens, UniProt P31645); assay: Inhibition of human SERT
Chain of Sodium-dependent serotonin transporter (P31645 whole entry): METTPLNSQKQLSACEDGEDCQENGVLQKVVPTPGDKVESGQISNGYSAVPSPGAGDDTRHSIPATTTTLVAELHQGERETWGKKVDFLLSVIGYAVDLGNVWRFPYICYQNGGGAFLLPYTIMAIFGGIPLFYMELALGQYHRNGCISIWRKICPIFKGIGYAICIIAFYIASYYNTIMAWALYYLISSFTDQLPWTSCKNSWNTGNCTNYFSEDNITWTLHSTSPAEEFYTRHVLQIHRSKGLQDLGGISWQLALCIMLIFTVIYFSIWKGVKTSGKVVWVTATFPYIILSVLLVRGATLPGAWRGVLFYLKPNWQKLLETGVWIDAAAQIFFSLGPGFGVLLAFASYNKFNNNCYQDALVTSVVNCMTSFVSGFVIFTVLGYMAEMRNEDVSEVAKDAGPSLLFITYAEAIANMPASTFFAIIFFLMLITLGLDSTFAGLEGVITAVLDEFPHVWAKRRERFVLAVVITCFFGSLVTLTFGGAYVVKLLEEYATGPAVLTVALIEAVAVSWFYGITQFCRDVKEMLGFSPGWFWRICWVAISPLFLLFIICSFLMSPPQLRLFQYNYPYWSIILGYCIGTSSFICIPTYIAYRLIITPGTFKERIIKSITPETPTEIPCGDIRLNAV

[8] = target: T5, Adrenergic receptor alpha-1 (Rattus norvegicus, UniProt P15823+P23944+P43140); assay: Inhibition of rat adrenergic alpha1 receptor
T5 sequence (P15823 whole entry): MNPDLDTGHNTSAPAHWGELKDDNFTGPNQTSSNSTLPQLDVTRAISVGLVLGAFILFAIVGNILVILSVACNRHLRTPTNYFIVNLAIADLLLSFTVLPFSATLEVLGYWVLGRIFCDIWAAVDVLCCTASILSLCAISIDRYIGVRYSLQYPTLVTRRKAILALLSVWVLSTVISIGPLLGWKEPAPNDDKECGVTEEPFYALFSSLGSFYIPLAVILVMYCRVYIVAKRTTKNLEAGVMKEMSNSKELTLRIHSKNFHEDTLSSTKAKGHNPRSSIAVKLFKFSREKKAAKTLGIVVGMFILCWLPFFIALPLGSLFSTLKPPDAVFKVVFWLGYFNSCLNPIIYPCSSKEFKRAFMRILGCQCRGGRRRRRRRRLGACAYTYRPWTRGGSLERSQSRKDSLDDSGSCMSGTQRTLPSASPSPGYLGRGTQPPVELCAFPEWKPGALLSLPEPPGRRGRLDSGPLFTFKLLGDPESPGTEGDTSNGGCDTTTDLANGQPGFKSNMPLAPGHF
T5 sequence (P23944 whole entry): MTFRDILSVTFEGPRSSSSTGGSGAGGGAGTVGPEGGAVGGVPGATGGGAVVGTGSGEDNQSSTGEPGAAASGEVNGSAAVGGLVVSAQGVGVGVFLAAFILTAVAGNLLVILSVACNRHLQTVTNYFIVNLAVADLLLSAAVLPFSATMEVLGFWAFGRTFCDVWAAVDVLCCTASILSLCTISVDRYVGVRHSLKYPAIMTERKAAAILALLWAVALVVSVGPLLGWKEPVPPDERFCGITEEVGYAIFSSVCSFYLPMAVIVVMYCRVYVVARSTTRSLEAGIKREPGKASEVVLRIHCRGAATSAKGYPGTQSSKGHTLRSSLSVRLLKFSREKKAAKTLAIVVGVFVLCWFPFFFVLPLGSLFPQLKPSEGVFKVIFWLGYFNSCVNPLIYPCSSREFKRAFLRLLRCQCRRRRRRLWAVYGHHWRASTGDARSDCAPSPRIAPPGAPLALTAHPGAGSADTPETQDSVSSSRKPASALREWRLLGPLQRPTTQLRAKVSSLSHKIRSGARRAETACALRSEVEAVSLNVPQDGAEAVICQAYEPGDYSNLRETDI
T5 sequence (P43140 whole entry): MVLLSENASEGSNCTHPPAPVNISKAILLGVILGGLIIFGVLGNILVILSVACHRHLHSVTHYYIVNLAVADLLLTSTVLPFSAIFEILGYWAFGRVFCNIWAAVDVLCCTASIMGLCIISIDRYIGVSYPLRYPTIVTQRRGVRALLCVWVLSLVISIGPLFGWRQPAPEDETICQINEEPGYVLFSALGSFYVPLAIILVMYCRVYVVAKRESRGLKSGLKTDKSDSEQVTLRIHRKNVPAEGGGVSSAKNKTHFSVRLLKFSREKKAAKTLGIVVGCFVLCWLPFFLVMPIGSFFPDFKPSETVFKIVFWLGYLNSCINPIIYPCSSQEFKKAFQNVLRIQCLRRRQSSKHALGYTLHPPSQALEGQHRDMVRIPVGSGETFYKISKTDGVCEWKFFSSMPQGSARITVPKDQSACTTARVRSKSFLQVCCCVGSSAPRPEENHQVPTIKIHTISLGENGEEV

[9] = target: T1, 5-hydroxytryptamine receptor 6; assay: Displacement of [3H]LSD from human 5HT6 receptor expressed in HEK293 cells at 1 uM by liquid scintillation counting; assay type: cell-based

T1 sequence (P50406 whole entry): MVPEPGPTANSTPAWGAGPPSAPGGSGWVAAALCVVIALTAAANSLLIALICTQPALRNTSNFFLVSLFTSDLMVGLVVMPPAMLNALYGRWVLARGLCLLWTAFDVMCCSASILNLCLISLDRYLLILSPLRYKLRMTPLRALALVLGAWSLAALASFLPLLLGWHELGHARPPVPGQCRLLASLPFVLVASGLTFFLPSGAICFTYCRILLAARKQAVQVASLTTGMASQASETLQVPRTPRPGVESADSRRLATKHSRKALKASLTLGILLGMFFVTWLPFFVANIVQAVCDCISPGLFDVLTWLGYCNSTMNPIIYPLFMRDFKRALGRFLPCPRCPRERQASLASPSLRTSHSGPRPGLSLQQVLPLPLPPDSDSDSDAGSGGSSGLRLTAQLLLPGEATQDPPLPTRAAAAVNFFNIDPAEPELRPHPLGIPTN

Row | Ki [1] | Activity [4] | Emax [5] | SMILES | other results
1 | – | 51% | 95% | CC1=C(CCN(C)C)c2cc(S(=O)(=O)Nc3cccc4ccccc34)ccc2C1 | IC50 [2]: 1100 nM; IC50 [3]: > 1000 nM; EC50 ([5]; read-out: EC50): 14 nM
2 | 53 nM | 88% | 101% | CC1=C(CCN(C)C)c2cc(NS(=O)(=O)c3csc4ccccc34)ccc2C1 | IC50 [2]: 700 nM; IC50 [3]: 1140 nM; EC50 ([5]; read-out: EC50): 0.3 nM
3 | – | 4% | – | CC1=C(CCN(C)C)c2cc(NS(=O)(=O)c3ccc(N)cc3)ccc2C1 | –
4 | 276 nM | 78% | – | CC1=C(CCN(C)C)c2cc(NS(=O)(=O)c3cccc4ccccc34)ccc2C1 | –
5 | 10 nM | 87% | 99% | CN(C)CCC1=CCc2ccc(NS(=O)(=O)c3c(Cl)nc4sccn34)cc21 | IC50 [6]: > 1000 nM; IC50 [2]: > 1000 nM; IC50 [3]: > 1000 nM; IC50 [7]: > 10000 nM; EC50 ([5]; read-out: EC50): 0.3 nM; IC50 [8]: > 10000 nM
6 | – | 19% | – | CC1=C(CCN2CCCC2)c2cc(NS(=O)(=O)c3cccc4nsnc34)ccc2C1 | –
7 | – | – | 78% | CC1=C(CCN2CCCC2)c2cc(NS(=O)(=O)c3sc4ccc(Cl)cc4c3C)ccc2C1 | Activity [9]: 100%
8 | 4.5 nM | – | 98% | CC1=C(CCN(C)C)c2cc(NS(=O)(=O)c3c(Cl)nc4sccn34)ccc2C1 | IC50 [6]: 1130 nM; IC50 [2]: > 1000 nM; IC50 [3]: > 1000 nM; Activity [9]: 100%; IC50 [7]: > 10000 nM; EC50 ([5]; read-out: EC50): 0.9 nM; IC50 [8]: > 10000 nM
9 | – | 16% | – | CC1=C(CCN(C)C)c2cc(NS(=O)(=O)c3cccc4nsnc34)ccc2C1 | –
10 | – | 3% | – | CCN(c1ccc2c(c1)C(CCN(C)C)=C(C)C2)S(=O)(=O)c1sc(C)c2cc(Cl)ccc12 | –
11 | – | 24% | – | CN(C)CCC1=CC(C)(C)c2ccc(NS(=O)(=O)c3c(Cl)nc4sccn34)cc21 | –
12 | – | 2% | – | Cc1c(S(=O)(=O)Nc2ccc3c(c2)C(CCN(C)C)=CC3(C)C)sc2ccc(Cl)cc12 | –
13 | – | 63% | – | CC1=C(CCN2CCCC2)c2cc(NS(=O)(=O)c3ccc(N)cc3)ccc2C1 | –
14 | 17 nM | 81% | 37% | CC1=C(CCN2CCCC2)c2cc(NS(=O)(=O)c3c(Cl)nc4sccn34)ccc2C1 | –
15 | 47 nM | – | – | CNc1cc(NS(=O)(=O)c2ccc(N)cc2)nc(NC)n1 | –
16 | 31 nM | 81% | -58% | O=S(=O)(Nc1ccc2c(c1)C(CCN1CCCCC1)=CC2)c1c(Cl)nc2sccn12 | –
17 | – | 71% | 98% | CC1=C(CCN(C)C)c2cc(NS(=O)(=O)c3ccc4ccccc4c3)ccc2C1 | IC50 [2]: > 1000 nM; IC50 [3]: > 1000 nM; EC50 ([5]; read-out: EC50): 3.2 nM

Row | SMILES | Ki [1] | Activity [4] | Emax [5] | other results
18 | CN(C)CCc1cn(S(=O)(=O)c2ccccc2)c2ccccc12 | 3 nM | – | – | –
19 | CN(C)CCc1c[nH]c2ccc(NS(=O)(=O)c3ccc4c(Cl)cccc4c3)cc12 | – | – | 96% | EC50 ([5]; read-out: pEC50 (converted)): 0.295 nM
